Like-named read-outs stand apart in the source and are kept apart here.
How the values were obtained:
[1] = previously studied radioiodinated α7-nAChR radioligand; cited from earlier work
[2] = target: α7-nAChR (Mus musculus, UniProt P49582); experiment: Blockade of [^125I]iodo-ASEM binding in CD-1 mouse brain by s.c. blockers; type: in vivo, CD-1 mice; details: for inhibition of [^125I]iodo-ASEM binding by blocker: SSR180711 2 mg/kg s.c., 180 min post-injection; for reduction of [^125I]iodo-ASEM accumulation in mouse brain by blocker: CB, Hipp, Ctx, Coll, 180 min, P > 0.05 vs vehicle
α7-nAChR (Mus musculus, UniProt P49582), sequence (P49582 23-502): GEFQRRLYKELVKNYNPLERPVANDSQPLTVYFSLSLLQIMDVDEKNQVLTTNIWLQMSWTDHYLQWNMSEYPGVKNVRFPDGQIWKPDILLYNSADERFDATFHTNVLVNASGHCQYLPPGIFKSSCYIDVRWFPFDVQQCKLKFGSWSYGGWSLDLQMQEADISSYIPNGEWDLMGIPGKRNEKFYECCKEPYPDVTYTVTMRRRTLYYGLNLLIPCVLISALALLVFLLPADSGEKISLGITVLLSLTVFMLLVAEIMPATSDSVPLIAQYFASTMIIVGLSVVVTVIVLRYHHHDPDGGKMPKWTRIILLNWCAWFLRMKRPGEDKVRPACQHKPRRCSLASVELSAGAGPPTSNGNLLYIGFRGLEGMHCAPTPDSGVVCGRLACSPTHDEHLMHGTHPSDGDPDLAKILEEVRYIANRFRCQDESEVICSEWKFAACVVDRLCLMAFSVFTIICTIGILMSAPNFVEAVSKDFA

[3] = target: α7-nAChR (Rattus norvegicus, UniProt Q05941); type: binding
α7-nAChR (Rattus norvegicus, UniProt Q05941), sequence (Q05941 23-502): as the sequence (P49582 23-502) above, with T402A counted along it

[4] = target: α4β2-nAChR (Homo sapiens, UniProt P17787+P43681); type: binding; details: for α7-nAChR Binding selectivity α7/α4β2: ratio of Ki values
α4β2-nAChR, sequence (P17787 26-502): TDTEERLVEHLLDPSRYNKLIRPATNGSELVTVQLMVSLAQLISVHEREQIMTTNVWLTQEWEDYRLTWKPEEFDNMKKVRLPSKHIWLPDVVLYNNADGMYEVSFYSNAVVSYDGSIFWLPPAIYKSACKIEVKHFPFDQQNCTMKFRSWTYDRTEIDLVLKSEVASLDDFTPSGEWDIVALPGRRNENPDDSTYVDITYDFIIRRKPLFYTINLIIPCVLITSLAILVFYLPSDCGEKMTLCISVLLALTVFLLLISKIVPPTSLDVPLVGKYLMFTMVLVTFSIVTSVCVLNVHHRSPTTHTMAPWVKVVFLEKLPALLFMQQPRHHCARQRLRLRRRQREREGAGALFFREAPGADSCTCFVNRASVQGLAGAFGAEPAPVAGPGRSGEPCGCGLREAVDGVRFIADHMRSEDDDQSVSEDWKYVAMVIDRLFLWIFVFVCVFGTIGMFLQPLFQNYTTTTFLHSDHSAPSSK
α4β2-nAChR, sequence (P43681 29-627): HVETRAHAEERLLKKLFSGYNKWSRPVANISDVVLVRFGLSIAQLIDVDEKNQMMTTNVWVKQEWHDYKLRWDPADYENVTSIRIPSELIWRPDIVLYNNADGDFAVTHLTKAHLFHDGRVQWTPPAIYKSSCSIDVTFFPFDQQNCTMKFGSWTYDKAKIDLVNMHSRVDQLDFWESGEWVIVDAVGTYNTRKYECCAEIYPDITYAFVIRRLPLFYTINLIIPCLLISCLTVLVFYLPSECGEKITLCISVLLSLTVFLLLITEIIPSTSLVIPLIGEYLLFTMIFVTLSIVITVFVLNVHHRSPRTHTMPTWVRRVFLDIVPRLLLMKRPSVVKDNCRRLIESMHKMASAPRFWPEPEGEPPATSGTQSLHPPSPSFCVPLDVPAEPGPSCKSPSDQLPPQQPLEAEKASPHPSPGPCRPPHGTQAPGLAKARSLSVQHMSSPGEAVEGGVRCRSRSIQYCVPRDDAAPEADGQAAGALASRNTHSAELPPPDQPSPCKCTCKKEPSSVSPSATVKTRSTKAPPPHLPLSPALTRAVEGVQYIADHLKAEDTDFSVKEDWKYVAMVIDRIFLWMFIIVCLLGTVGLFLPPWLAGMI

[5] = Regional brain distribution; type: in vivo, CD-1 mice; details: for Regional brain distribution: i.v., mean ± SD (n=3)
How it was run: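 Male CD-1 mice (25–30 g) got the radioiodinated test compound by lateral tail vein: 3 μCi, specific radioactivity 1600 mCi/μmol, in 0.2 mL saline. Mice were killed by cervical dislocation at various times (three per time point). Brains were dissected on ice, and regions were weighed and γ-counted alongside injectate standards. Uptake was expressed as %ID/g tissue.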

[6] = target: α3β4-nAChR (Homo sapiens, UniProt P30926+P32297); type: binding
α3β4-nAChR, sequence (P32297 32-505): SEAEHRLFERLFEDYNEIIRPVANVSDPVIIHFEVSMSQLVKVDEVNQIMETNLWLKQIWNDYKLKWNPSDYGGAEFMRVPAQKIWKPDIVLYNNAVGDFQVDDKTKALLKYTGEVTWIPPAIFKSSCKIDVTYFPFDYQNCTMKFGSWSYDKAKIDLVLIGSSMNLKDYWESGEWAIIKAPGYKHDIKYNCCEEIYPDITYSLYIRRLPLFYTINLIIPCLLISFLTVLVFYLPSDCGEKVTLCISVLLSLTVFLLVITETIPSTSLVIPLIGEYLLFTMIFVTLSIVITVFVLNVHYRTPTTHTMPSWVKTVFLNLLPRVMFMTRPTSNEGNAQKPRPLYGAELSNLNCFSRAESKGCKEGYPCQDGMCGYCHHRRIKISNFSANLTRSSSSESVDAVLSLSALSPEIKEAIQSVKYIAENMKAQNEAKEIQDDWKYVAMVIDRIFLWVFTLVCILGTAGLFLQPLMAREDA
α3β4-nAChR, sequence (P30926 22-498): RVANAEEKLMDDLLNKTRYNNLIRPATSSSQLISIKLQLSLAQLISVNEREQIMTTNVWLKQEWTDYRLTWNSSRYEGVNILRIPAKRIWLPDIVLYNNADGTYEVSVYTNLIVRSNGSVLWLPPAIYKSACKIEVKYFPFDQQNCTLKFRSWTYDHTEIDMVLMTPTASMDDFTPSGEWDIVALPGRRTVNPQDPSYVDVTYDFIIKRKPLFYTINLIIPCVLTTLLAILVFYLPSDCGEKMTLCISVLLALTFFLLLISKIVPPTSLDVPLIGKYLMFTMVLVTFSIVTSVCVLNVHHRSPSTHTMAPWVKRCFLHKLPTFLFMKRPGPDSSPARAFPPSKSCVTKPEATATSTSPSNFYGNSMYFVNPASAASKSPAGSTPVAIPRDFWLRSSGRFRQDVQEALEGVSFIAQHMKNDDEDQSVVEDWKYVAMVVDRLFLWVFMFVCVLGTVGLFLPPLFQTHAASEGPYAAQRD

SMILES: [125I]c1occc1-c1cnc2c(c1)C[C@@]1(CN3CCC1CC3)O2 [(1S,2R,4S)-5′-(2-[^125I]iodofuran-3-yl)-3′H-4-azaspiro[bicyclo[2.2.2]octane-2,2′-furo[2,3-b]pyridine]]
- colliculus to cerebellum ratio [1]: ~ 2.5

SMILES: O=C(Oc1ccc(Br)cc1)N1CCN2CCC1CC2 [SSR180711]
- inhibition of [^125I]iodo-ASEM binding by blocker ([2]; cerebellum, P = 0.27): the blockade was negligible
- inhibition of [^125I]iodo-ASEM binding by blocker ([2]; superior and inferior colliculi and hippocampus, P < 0.01): significantly inhibited

SMILES: O=S1(=O)c2cc(N3CCN4CCC3CC4)ccc2-c2cccc([125I])c21 [[^125I]iodo-ASEM, 3-(1,4-Diazabicyclo[3.2.2]nonan-4-yl)-6-[^125I]iododibenzo[b,d]thiophene 5,5-dioxide]
- Ki [3]: 0.5 nM
- α7-nAChR Binding selectivity α7/α4β2 [4]: 3,414
- Regional brain distribution ([5]; Cerebellum, 5 min): 4.25±0.42 %ID/g tissue
- Regional brain distribution ([5]; Cerebellum, 20 min): 5.20±2.08 %ID/g tissue
- Regional brain distribution ([5]; Cerebellum, 60 min): 2.56±0.35 %ID/g tissue
- Regional brain distribution ([5]; Cerebellum, 120 min): 1.41±0.08 %ID/g tissue
- Regional brain distribution ([5]; Cerebellum, 180 min): 0.76±0.15 %ID/g tissue
- Regional brain distribution ([5]; Cerebellum, 240 min): 0.38±0.05 %ID/g tissue
- Regional brain distribution ([5]; Cerebellum, 360 min): 0.21±0.04 %ID/g tissue
- Regional brain distribution ([5]; Cortex, 5 min): 4.78±0.47 %ID/g tissue
- Regional brain distribution ([5]; Cortex, 20 min): 6.25±0.28 %ID/g tissue
- Regional brain distribution ([5]; Cortex, 60 min): 6.50±0.57 %ID/g tissue
- Regional brain distribution ([5]; Cortex, 120 min): 4.29±0.42 %ID/g tissue
- Regional brain distribution ([5]; Cortex, 180 min): 2.74±0.55 %ID/g tissue
- Regional brain distribution ([5]; Cortex, 240 min): 1.40±0.06 %ID/g tissue
- Regional brain distribution ([5]; Cortex, 360 min): 0.72±0.12 %ID/g tissue
- Regional brain distribution ([5]; Hippocampus, 5 min): 3.63±0.40 %ID/g tissue
- Regional brain distribution ([5]; Hippocampus, 20 min): 5.09±0.86 %ID/g tissue
- Regional brain distribution ([5]; Hippocampus, 60 min): 4.40±0.12 %ID/g tissue
- Regional brain distribution ([5]; Hippocampus, 120 min): 3.40±2.03 %ID/g tissue
- Regional brain distribution ([5]; Hippocampus, 180 min): 2.66±0.58 %ID/g tissue
- Regional brain distribution ([5]; Hippocampus, 240 min): 1.70±0.28 %ID/g tissue
- Regional brain distribution ([5]; Hippocampus, 360 min): 0.97±0.12 %ID/g tissue
- Regional brain distribution ([5]; Rest of brain, 5 min): 3.89±0.42 %ID/g tissue
- Regional brain distribution ([5]; Rest of brain, 20 min): 4.90±0.24 %ID/g tissue
- Regional brain distribution ([5]; Rest of brain, 60 min): 4.60±0.18 %ID/g tissue
- Regional brain distribution ([5]; Rest of brain, 120 min): 3.24±0.26 %ID/g tissue
- Regional brain distribution ([5]; Rest of brain, 180 min): 2.09±0.40 %ID/g tissue
- Regional brain distribution ([5]; Rest of brain, 360 min): 0.57±0.05 %ID/g tissue
- Regional brain distribution ([5]; Superior & inferior Colliculi, 5 min): 4.09±0.71 %ID/g tissue
- Regional brain distribution ([5]; Superior & inferior Colliculi, 20 min): 5.50±0.51 %ID/g tissue
- Regional brain distribution ([5]; Superior & inferior Colliculi, 60 min): 5.14±0.20 %ID/g tissue
- Regional brain distribution ([5]; Superior & inferior Colliculi, 120 min): 4.37±0.57 %ID/g tissue
- Regional brain distribution ([5]; Superior & inferior Colliculi, 180 min): 3.16±0.75 %ID/g tissue
- Regional brain distribution ([5]; Superior & inferior Colliculi, 240 min): 1.50±0.28 %ID/g tissue
- Regional brain distribution ([5]; Superior & inferior Colliculi, 360 min): 0.87±0.08 %ID/g tissue
- colliculus to cerebellum ratio, maximum ([5]; at 180 min post-injection, CD-1 mice): 4.2

SMILES: O=c1cccc2n1C[C@@H]1CNC[C@H]2C1 [cytisine]
- reduction of [^125I]iodo-ASEM accumulation in mouse brain by blocker ([2]; cytisine 0.5 mg/kg s.c.): neither cytisine nor ondansetron reduced

SMILES: O=S1(=O)c2cc(N3CCN4CCC3CC4)ccc2-c2cccc(I)c21 [iodo-ASEM]
- Ki ([3]; α7 (rat), HEK-293 membranes, [^3H]epibatidine, mean ± SEM (n=3)): 0.5 ± 0.2 nM
- α7-nAChR Binding selectivity α7/α3β4 ([6]; ratio of Ki values): α7/α3β4 = 90
- Ki ([6]; α3β4 (human), HEK-293 membranes, [^3H]epibatidine, mean ± SEM (n=3)): 45 ± 8 nM
- α7-nAChR Binding selectivity α7/α4β2 [4]: α7/α4β2 = 3,414
- Ki ([4]; α4β2 (human), HEK-293 membranes, [^3H]epibatidine, mean ± SEM (n=3)): 1710 ± 373 nM

SMILES: Cc1nccn1CC1CCc2c(c3ccccc3n2C)C1=O (centres unmarked) [ondansetron]
- reduction of [^125I]iodo-ASEM accumulation in mouse brain by blocker ([2]; ondansetron 2 mg/kg s.c.): neither cytisine nor ondansetron reduced

Reference: paper PMC4387010 (Nuclear medicine and biology, 2014)
